Converted amounts (≈) assume the structure as drawn.
Columns and labels:
[1] = Antiproliferative activity against human skin fibroblast assessed as cell viability at 50 uM by MTT assay; assay type: cell-based; settings: human skin fibroblasts, read-out: Activity
How it was run: (§1)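 MTT viability assay on primary human skin fibroblasts grown in DMEM with 10% FBS and penicillin/streptomycin. Compounds were dissolved in DMSO and given at 1, 50 or 100 µM for 24 h. Cells were washed in HEPES-buffered medium (pH 7.4) and then given MTT 0.5 mg mL⁻¹ for 45 min at 37 °C. Formazan was dissolved in DMSO and read at 570 nm. Viability is % of control; three independent measurements.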

[2] = Lipophilicity, log kw in acetonitrile aqueous system at pH 3.5; assay type: physicochemical
How it was run: (§2)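 RP-HPLC on an octadecyl silica column (150 × 4.6 mm, 5 µm) at 22 ± 1 °C, flow 1.0 mL min⁻¹, UV detection at 254 nm. Mobile phase was methanol, acetonitrile or dioxane with water and 0.01 M phosphate buffer pH 3.5 containing 0.05 M DEA. log k_W was extrapolated to pure water by regression.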

[3] = Lipophilicity, log kw in dioxane aqueous system at pH 3.5; assay type: physicochemical; settings: buffer; how it was run: as §2
[4] = Antiproliferative activity against human skin fibroblast assessed as cell viability at 1 uM by MTT assay; assay type: cell-based; settings: human skin fibroblasts, read-out: Activity
How it was run: (§3)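 Log-phase cells, kept in supplemented RPMI 1640 (HSF in DMEM/10% FBS) at 37 °C, 5% CO2, were exposed 24 h to 1, 50 or 100 µM compound from DMSO. They were washed, given 0.5 mg/mL MTT in HEPES buffer pH 7.4 for 45 min at 37 °C, and formazan was dissolved in DMSO and read at 570 nm. Values are % viability versus control from three independent measurements.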

[5] = Lipophilicity, log kw in methanol aqueous system at pH 3.5; assay type: physicochemical; how it was run: as §2
HeLa [6] = assay: Antiproliferative activity against human HeLa cells assessed as cell viability at 100 uM by MTT assay; assay type: functional; settings: read-out: Activity; how it was run: as §3
[7] = Antiproliferative activity against human skin fibroblast assessed as cell viability at 100 uM by MTT assay; assay type: cell-based; settings: human skin fibroblasts, read-out: Activity; how it was run: as §1
[8] = Antiproliferative activity against human RPMI cells assessed as cell viability at 50 uM by MTT assay; assay type: functional; settings: read-out: Activity; how it was run: as §3
HeLa [9] = assay: Antiproliferative activity against human HeLa cells assessed as cell viability at 1 uM by MTT assay; assay type: functional; settings: read-out: Activity; how it was run: as §3
[10] = Antiproliferative activity against human RPMI cells assessed as cell viability at 1 uM by MTT assay; assay type: functional; settings: read-out: Activity; how it was run: as §3
HeLa [11] = assay: Antiproliferative activity against human HeLa cells assessed as cell viability at 50 uM by MTT assay; assay type: functional; settings: read-out: Activity; how it was run: as §3
[12] = Antiproliferative activity against human RPMI cells assessed as cell viability at 100 uM by MTT assay; assay type: functional; settings: read-out: Activity; how it was run: as §3
Proteus vulgaris [13] = assay: Antimicrobial activity against Proteus vulgaris at 200 ug/mL by disc-diffusion method; assay type: functional; settings: read-out: IZ
How it was run: (§4)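 Kirby–Bauer disc diffusion: 5 mm paper discs soaked in compound solution in DMSO (100 or 200 µg/mL; reference drugs 200 µg/mL) and laid on inoculated Mueller-Hinton agar (bacteria) or Sabouraud agar (C. albicans, Aspergillus). DMSO discs were the control. Plates ran 24 h at 35 °C. Inhibition zone diameter was scored 0–10 mm R, 11–16 mm I, 17–25 mm S; triplicate.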

Candida albicans [14] = assay: Antimicrobial activity against Candida albicans ATCC 10231 at 200 ug/mL by disc-diffusion method; assay type: functional; settings: read-out: IZ; how it was run: as §4
Klebsiella pneumoniae [15] = assay: Antimicrobial activity against Klebsiella pneumoniae at 200 ug/mL by disc-diffusion method; assay type: functional; settings: read-out: IZ; how it was run: as §4
Klebsiella aerogenes [16] = assay: Antimicrobial activity against Enterobacter aerogenes at 100 ug/mL by disc-diffusion method; assay type: functional; settings: read-out: IZ; how it was run: as §4
Aspergillus sp. [17] = assay: Antimicrobial activity against Aspergillus sp. at 100 ug/mL by disc-diffusion method; assay type: functional; settings: read-out: IZ; how it was run: as §4
Pseudomonas aeruginosa [18] = assay: Antimicrobial activity against Pseudomonas aeruginosa ATCC 27853 after 24 hrs by microdilution assay; assay type: functional; settings: ATCC 27853, 24 h
Staphylococcus aureus [19] = assay: Antimicrobial activity against Staphylococcus aureus ATCC 25923 at 200 ug/mL by disc-diffusion method; assay type: functional; settings: read-out: IZ; how it was run: as §4
Escherichia coli [20] = assay: Antimicrobial activity against Escherichia coli ATCC 25922 at 100 ug/mL by disc-diffusion method; assay type: functional; settings: read-out: IZ; how it was run: as §4
Streptococcus pyogenes [21] = assay: Antimicrobial activity against Streptococcus pyogenes at 200 ug/mL by disc-diffusion method; assay type: functional; settings: read-out: IZ; how it was run: as §4
Streptococcus agalactiae [22] = assay: Antimicrobial activity against Streptococcus agalactiae at 200 ug/mL by disc-diffusion method; assay type: functional; settings: read-out: IZ; how it was run: as §4
Aspergillus sp. [23] = assay: Antimicrobial activity against Aspergillus sp. at 200 ug/mL by disc-diffusion method; assay type: functional; settings: read-out: IZ; how it was run: as §4
Streptococcus pyogenes [24] = assay: Antimicrobial activity against Streptococcus pyogenes at 100 ug/mL by disc-diffusion method; assay type: functional; settings: read-out: IZ; how it was run: as §4
[25] = system: Staphylococcus epidermidis; assay: Antimicrobial activity against Staphylococcus epidermidis at 200 ug/mL by disc-diffusion method; assay type: functional; settings: read-out: IZ; how it was run: as §4
Staphylococcus aureus [26] = assay: Antimicrobial activity against Staphylococcus aureus ATCC 25923 at 100 ug/mL by disc-diffusion method; assay type: functional; settings: read-out: IZ; how it was run: as §4
Candida albicans [27] = assay: Antimicrobial activity against Candida albicans ATCC 10231 at 100 ug/mL by disc-diffusion method; assay type: functional; settings: read-out: IZ; how it was run: as §4
Pseudomonas aeruginosa [28] = assay: Antimicrobial activity against Pseudomonas aeruginosa ATCC 27853 at 200 ug/mL by disc-diffusion method; assay type: functional; settings: read-out: IZ; how it was run: as §4
Klebsiella aerogenes [29] = assay: Antimicrobial activity against Enterobacter aerogenes at 200 ug/mL by disc-diffusion method; assay type: functional; settings: read-out: IZ; how it was run: as §4
Escherichia coli [30] = assay: Antimicrobial activity against Escherichia coli ATCC 25922 at 200 ug/mL by disc-diffusion method; assay type: functional; settings: read-out: IZ; how it was run: as §4
Proteus vulgaris [31] = assay: Antimicrobial activity against Proteus vulgaris at 100 ug/mL by disc-diffusion method; assay type: functional; settings: read-out: IZ; how it was run: as §4
Pseudomonas aeruginosa [32] = assay: Antimicrobial activity against Pseudomonas aeruginosa ATCC 27853 at 100 ug/mL by disc-diffusion method; assay type: functional; settings: read-out: IZ; how it was run: as §4
Streptococcus agalactiae [33] = assay: Antimicrobial activity against Streptococcus agalactiae at 100 ug/mL by disc-diffusion method; assay type: functional; settings: read-out: IZ; how it was run: as §4
Klebsiella pneumoniae [34] = assay: Antimicrobial activity against Klebsiella pneumoniae at 100 ug/mL by disc-diffusion method; assay type: functional; settings: read-out: IZ; how it was run: as §4
[35] = system: Staphylococcus epidermidis; assay: Antimicrobial activity against Staphylococcus epidermidis at 100 ug/mL by disc-diffusion method; assay type: functional; settings: read-out: IZ; how it was run: as §4
Candida albicans [36] = assay: Antimicrobial activity against Candida albicans ATCC 10231 after 24 hrs by microdilution assay; assay type: functional; settings: ATCC 10231, 24 h

| logKw [2] | logKw [3] | logKw [5] | Compound | zone of inhibition at 200 µg/mL (Proteus vulgaris [13]) [mm] | zone of inhibition at 200 µg/mL (Candida albicans [14]) [mm] | zone of inhibition at 200 µg/mL (Klebsiella pneumoniae [15]) [mm] | zone of inhibition at 100 µg/mL (Klebsiella aerogenes [16]) [mm] | zone of inhibition at 100 µg/mL (Aspergillus sp. [17]) [mm] | zone of inhibition at 200 µg/mL (Staphylococcus aureus [19]) [mm] | zone of inhibition at 100 µg/mL (Escherichia coli [20]) [mm] | zone of inhibition at 200 µg/mL (Streptococcus pyogenes [21]) [mm] | zone of inhibition at 200 µg/mL (Streptococcus agalactiae [22]) [mm] | zone of inhibition at 200 µg/mL (Aspergillus sp. [23]) [mm] | zone of inhibition at 100 µg/mL (Streptococcus pyogenes [24]) [mm] | zone of inhibition at 200 µg/mL [25] [mm] | zone of inhibition at 100 µg/mL (Staphylococcus aureus [26]) [mm] | zone of inhibition at 100 µg/mL (Candida albicans [27]) [mm] | zone of inhibition at 200 µg/mL (Pseudomonas aeruginosa [28]) [mm] | zone of inhibition at 200 µg/mL (Klebsiella aerogenes [29]) [mm] | zone of inhibition at 200 µg/mL (Escherichia coli [30]) [mm] | other results |
| --- | --- | --- | --- | --- | --- | --- | --- | --- | --- | --- | --- | --- | --- | --- | --- | --- | --- | --- | --- | --- | --- |
| 1.56 | 1.22 | 1.87 | COc1ccc(N2CCn3cnnc32)cc1 | – | – | – | – | – | – | – | – | – | – | – | – | – | – | – | – | – | viability at 50 µM [1]: 95.2%; viability at 1 µM [4]: 105%; viability at 100 µM (HeLa [6]): 80.6%; viability at 100 µM [7]: 89.3%; viability at 50 µM [8]: 96.5%; viability at 1 µM (HeLa [9]): 93%; viability at 1 µM [10]: 102%; viability at 50 µM (HeLa [11]): 91.7%; viability at 100 µM [12]: 91.3% |
| 3.32 | 4.61 | 6 | Clc1ccc(OCc2nnc3n2CCN3c2ccc(Cl)c(Cl)c2)c(Cl)c1 | 17 | 0 | 11 | 0 | 0 | 0 | 0 | 0 | 0 | 0 | 0 | 0 | 0 | 0 | 17 | 11 | 0 | MIC (Pseudomonas aeruginosa [18]): 36.3 µM (≈ 15.6 µg/mL); zone of inhibition at 100 µg/mL (Proteus vulgaris [31]): 11 mm; zone of inhibition at 100 µg/mL (Pseudomonas aeruginosa [32]): 11 mm; zone of inhibition at 100 µg/mL (Streptococcus agalactiae [33]): 0 mm; zone of inhibition at 100 µg/mL (Klebsiella pneumoniae [34]): 0 mm; zone of inhibition at 100 µg/mL [35]: 0 mm |
| – | -0.09 | – | Sc1nnc2n1CCN2c1ccc(Cl)cc1 | 0 | 17 | 0 | 0 | 0 | 0 | 0 | 0 | 0 | 0 | 0 | 0 | 0 | 17 | 0 | 0 | 0 | MIC (Candida albicans [36]): 30.9 µM (≈ 7.81 µg/mL); zone of inhibition at 100 µg/mL (Proteus vulgaris [31]): 0 mm; zone of inhibition at 100 µg/mL (Pseudomonas aeruginosa [32]): 0 mm; zone of inhibition at 100 µg/mL (Streptococcus agalactiae [33]): 0 mm; zone of inhibition at 100 µg/mL (Klebsiella pneumoniae [34]): 0 mm; zone of inhibition at 100 µg/mL [35]: 0 mm |

— ChEMBL document CHEMBL1149773, “Synthesis, determination of the lipophilicity, anticancer and antimicrobial properties of some fused 1,2,4-triazole derivatives” (Eur J Med Chem, 2008)
